Test results taken from ChEMBL document CHEMBL3745614, “Potent and selective N-(4-sulfamoylphenyl)thiourea-based GPR55 agonists” (Eur J Med Chem, 2016).

How the values were obtained:
[1] = target: T1, G-protein coupled receptor 55 (Homo sapiens, UniProt Q9Y2T6); experiment: Agonist activity at human GPR55 expressed in CHOK1 cells at 10 uM by pathHunter beta-arrestin assay relative to LPI; format: cell-based; conditions: CHO-K1
How it was run: (§1)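 PathHunter eXpress GPR55 CHO-K1 β-arrestin kit run per the kit protocol, compounds screened at 10 μM. Luminescence read and expressed as percentage of the signal from bovine liver LPI at 1 μM. Mean with range of two experiments, each done in duplicate.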

[2] = target: T1, G-protein coupled receptor 55; experiment: Agonist activity at human GPR55 expressed in HEK293 cells assessed as calcium signalling by fura 2-based digital epifluorescence microscopy; format: functional, cell-based
How it was run: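 HEK293 cells stably expressing GPR55, grown on poly-L-lysine coated glass coverslips and serum-starved overnight. Compounds applied by bath perfusion in HEPES-buffered saline at 30-32 °C. Single-cell fura 2 ratiometric imaging (350/380 nm) every 5 s. Peak responses pooled from 24 cells (12 random cells from each of two experiments) per concentration; EC50 with 95% CI from concentration-response curves. ARA-LPI used as reference agonist.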

[3] = target: Cannabinoid receptor 1 (Homo sapiens) (UniProt P21554); experiment: Agonist activity at CBR1 (unknown origin) assessed as [35S]GTPgammaS binding at 10 uM by […] assay relative to control; format: functional
Chain of Cannabinoid receptor 1 (Homo sapiens) (P21554 whole entry): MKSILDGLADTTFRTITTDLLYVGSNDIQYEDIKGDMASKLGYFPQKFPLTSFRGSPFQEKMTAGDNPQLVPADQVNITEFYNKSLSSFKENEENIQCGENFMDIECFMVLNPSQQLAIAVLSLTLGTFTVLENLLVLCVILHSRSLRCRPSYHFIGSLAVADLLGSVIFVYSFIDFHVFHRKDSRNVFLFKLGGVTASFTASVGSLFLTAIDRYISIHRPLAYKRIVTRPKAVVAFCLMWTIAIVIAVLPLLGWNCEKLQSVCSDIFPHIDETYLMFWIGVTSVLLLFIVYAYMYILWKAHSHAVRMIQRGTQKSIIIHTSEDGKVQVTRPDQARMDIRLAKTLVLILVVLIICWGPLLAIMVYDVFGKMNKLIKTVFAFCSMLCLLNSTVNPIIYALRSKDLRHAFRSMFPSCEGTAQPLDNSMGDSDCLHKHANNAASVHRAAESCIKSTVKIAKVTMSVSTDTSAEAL

[4] = target: Cannabinoid receptor 2 (Homo sapiens) (UniProt P34972); experiment: Antagonist activity at human CBR2 assessed as [35S]GTPgammaS binding at 10 uM by […] assay relative to control; format: functional; parameters: scale not given: the % may be the effect or the level left
Chain of Cannabinoid receptor 2 (Homo sapiens) (P34972 whole entry): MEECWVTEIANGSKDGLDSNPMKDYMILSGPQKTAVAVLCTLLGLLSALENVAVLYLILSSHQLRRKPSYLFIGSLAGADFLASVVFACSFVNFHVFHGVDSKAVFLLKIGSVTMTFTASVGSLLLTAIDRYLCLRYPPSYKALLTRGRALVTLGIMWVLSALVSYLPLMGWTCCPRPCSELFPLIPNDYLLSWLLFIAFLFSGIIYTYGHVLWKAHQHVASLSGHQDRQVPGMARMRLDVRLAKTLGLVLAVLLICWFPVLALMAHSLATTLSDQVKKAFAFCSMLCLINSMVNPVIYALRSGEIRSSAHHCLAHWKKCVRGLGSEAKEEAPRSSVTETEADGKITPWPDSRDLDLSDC

[5] = target: Cannabinoid receptor 2 (Homo sapiens) (UniProt P34972); experiment: Agonist activity at CBR2 (unknown origin) assessed as [35S]GTPgammaS binding at 10 uM by […] assay relative to control; format: functional
[6] = target: T2, Fatty-acid amide hydrolase 1 (Homo sapiens) (UniProt O00519); experiment: Inhibition of human FAAH expressed in African green monkey COS-7 cell membranes using [3H]-AEA as substrate assessed as residual activity at 10 uM preincubated for 10 mins followed by substrate addition measured after 10 mins by liquid scintillation counting analysis relative to control
T2 sequence (whole entry): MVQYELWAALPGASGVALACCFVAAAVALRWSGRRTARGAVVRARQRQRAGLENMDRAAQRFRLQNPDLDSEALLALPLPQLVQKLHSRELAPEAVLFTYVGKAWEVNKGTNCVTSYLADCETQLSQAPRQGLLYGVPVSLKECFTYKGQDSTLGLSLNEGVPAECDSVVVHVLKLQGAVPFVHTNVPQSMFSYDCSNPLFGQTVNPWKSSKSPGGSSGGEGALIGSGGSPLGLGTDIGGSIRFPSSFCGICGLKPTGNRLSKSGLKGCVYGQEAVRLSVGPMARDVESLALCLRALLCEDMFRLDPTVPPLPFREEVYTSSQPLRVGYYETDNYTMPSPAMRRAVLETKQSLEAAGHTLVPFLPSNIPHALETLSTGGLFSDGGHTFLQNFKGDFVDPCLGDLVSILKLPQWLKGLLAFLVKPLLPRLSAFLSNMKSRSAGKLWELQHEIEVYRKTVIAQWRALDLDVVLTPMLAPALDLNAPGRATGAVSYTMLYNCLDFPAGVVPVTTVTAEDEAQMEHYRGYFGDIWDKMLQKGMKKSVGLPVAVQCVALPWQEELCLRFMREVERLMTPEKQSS
How it was run: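 Membranes of COS-7 cells overexpressing hFAAH, 1 μg protein per incubation. Substrate 20 μM AEA including 10 nM [3H]AEA (60 Ci/mmol). Compounds tested at 10 μM.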

[7] = target: T3, Monoglyceride lipase (Homo sapiens) (UniProt Q99685); experiment: Inhibition of human MGL expressed in […] cells using 2AG as substrate assessed as residual activity at 10 uM preincubated for 10 mins followed by substrate addition measured after 10 mins by HPLC analysis; format: cell-based
T3 sequence (whole entry): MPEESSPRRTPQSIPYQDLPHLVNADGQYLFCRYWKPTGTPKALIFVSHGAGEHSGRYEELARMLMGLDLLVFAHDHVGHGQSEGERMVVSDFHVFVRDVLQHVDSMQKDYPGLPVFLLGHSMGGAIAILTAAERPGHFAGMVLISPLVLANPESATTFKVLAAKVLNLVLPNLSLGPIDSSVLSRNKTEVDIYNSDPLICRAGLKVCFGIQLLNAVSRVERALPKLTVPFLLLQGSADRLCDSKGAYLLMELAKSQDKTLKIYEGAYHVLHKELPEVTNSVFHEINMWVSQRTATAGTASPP
How it was run: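 Lysates of HEK cells overexpressing hMGL, 2.5 μg protein per incubation, substrate at 50 μM. Compounds tested at 10 μM.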

[8] = target: T4, Lysophosphatidylserine lipase ABHD12 (Homo sapiens) (UniProt Q8N2K0); experiment: Inhibition of human ABHD12 expressed in […] cells using 2-AG as substrate assessed as glycerol liberation at 1 uM preincubated for 30 mins followed by 2-AG addition measured for 90 mins by fluorescent glycerol assay relative to control; format: cell-based; parameters: scale not given: the % may be the effect or the level left
T4 sequence (whole entry): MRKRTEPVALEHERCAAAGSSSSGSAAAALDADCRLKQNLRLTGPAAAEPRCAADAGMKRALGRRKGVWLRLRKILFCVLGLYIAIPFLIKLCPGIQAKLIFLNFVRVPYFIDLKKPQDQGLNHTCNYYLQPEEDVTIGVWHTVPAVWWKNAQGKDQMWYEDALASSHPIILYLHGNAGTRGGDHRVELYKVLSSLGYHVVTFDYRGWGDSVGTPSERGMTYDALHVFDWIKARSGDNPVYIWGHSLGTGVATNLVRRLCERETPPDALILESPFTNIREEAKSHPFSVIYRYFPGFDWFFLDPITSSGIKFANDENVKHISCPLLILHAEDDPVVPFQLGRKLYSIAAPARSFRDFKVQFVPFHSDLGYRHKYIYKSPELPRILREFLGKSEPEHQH
How it was run: (§2)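 Lysates of HEK293 cells transiently overexpressing hABHD6 or hABHD12, 0.3 μg protein/well. Pretreated 30 min with DMSO or compound, then 2-AG added (12.5 μM final). Glycerol release coupled enzymatically to H2O2-dependent resorufin formation; fluorescence (ex 530/em 590 nm) followed kinetically for 90 min.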

[9] = target: T5, Monoacylglycerol lipase ABHD6 (Homo sapiens) (UniProt Q9BV23); experiment: Inhibition of human ABHD6 expressed in […] cells using 2-AG as substrate assessed as glycerol liberation at 1 uM preincubated for 30 mins followed by 2-AG addition measured for 90 mins by fluorescent glycerol assay relative to control; format: cell-based; parameters: scale not given: the % may be the effect or the level left; how it was run: as §2
T5 sequence (whole entry): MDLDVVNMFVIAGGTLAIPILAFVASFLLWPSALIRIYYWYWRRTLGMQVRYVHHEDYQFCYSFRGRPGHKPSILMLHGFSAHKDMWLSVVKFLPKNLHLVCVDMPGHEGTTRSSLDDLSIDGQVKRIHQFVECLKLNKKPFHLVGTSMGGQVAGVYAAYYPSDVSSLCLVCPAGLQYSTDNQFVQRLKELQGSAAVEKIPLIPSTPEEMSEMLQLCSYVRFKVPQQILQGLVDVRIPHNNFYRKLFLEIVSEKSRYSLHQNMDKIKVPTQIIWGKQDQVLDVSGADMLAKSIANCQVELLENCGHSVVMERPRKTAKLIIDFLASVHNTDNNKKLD

[10] = target: T1, G-protein coupled receptor 55; experiment: Agonist activity at human GPR55 expressed in CHOK1 cells at 10 uM by pathHunter beta-arrestin assay relative to control; format: cell-based; conditions: CHO-K1; how it was run: as §1
[11] = target: Cannabinoid receptor 1 (Homo sapiens) (UniProt P21554); experiment: Antagonist activity at human CBR1 assessed as [35S]GTPgammaS binding at 10 uM by radiometric assay relative to control; parameters: scale not given: the % may be the effect or the level left
[12] = target: T4, Lysophosphatidylserine lipase ABHD12 (Homo sapiens); experiment: Inhibition of human ABHD12 expressed in […] cells using 2-AG as substrate assessed as glycerol liberation at 10 uM preincubated for 30 mins followed by 2-AG addition measured for 90 mins by fluorescent glycerol assay relative to control; format: cell-based; parameters: scale not given: the % may be the effect or the level left; how it was run: as §2
[13] = target: T5, Monoacylglycerol lipase ABHD6 (Homo sapiens); experiment: Inhibition of human ABHD6 expressed in […] cells using 2-AG as substrate assessed as glycerol liberation at 10 uM preincubated for 30 mins followed by 2-AG addition measured for 90 mins by fluorescent glycerol assay relative to control; format: cell-based; parameters: scale not given: the % may be the effect or the level left; how it was run: as §2

T1 sequence (Q9Y2T6 whole entry): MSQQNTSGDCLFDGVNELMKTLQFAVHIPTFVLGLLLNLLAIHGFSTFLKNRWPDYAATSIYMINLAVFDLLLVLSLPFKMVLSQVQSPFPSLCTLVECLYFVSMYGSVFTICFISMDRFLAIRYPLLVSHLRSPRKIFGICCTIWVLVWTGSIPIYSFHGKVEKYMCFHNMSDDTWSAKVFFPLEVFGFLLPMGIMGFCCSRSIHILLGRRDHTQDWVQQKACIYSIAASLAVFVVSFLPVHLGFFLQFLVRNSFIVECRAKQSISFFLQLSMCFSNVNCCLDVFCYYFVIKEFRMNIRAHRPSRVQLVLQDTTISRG

**Q.** Which results are given for O=C(NC(=S)Nc1ccc(S(=O)(=O)NCc2ccc(F)cc2)cc1)c1ccc(-c2ccccc2)cc1?
**A.** Activity [1]: 185%; EC50 [2]: 2 nM; Activity [3]: 99%; Activity [4]: 88%; Activity [5]: 87%; Activity [6]: 100%; Activity [7]: 98%; Activity [8]: 96%; Activity [9]: 95%; Activity [10]: 266%; Activity [11]: 91%

**Q.** Which results are given for O=C(NCCc1ccccc1)c1ccc(NC(=S)NC(=O)c2ccc(-c3ccccc3)cc2)cc1?
**A.** Activity [1]: 68%; EC50 [2]: > 10000 nM; Activity [3]: 98%; Activity [4]: 103%; Activity [5]: 99%; Activity [6]: 85%; Activity [7]: 101%; Activity [8]: 98%; Activity [9]: 96%; Activity [10]: 99%; Activity [11]: 99%

**Q.** Which Activity [1] does the source give for O=C(NC(=S)Nc1ccc(S(=O)(=O)NCCc2ccccc2)cc1)c1ccc(-c2ccccc2)cc1 here?
**A.** 117%

**Q.** What about the EC50 [2] of the same compound?
**A.** 39.2 nM

**Q.** What about the Activity [3] of the same compound?
**A.** 103%

**Q.** What about the Activity [4] of the same compound?
**A.** 103%

**Q.** And the Activity [5]?
**A.** 94%

**Q.** And the Activity [6]?
**A.** 94%

**Q.** What about the Activity [7] of the same compound?
**A.** 99%

**Q.** And the Activity [8]?
**A.** 101%

**Q.** And the Activity [9]?
**A.** 99%

**Q.** What about the Activity [10] of the same compound?
**A.** 173%

**Q.** And the Activity [11]?
**A.** 91%

**Q.** Which Activity [1] does the source give for Cc1ccc(C(=O)NC(=S)Nc2ccc(S(=O)(=O)NC(C)(C)C)cc2)cc1 here?
**A.** 69%

**Q.** What about the Activity [3] of the same compound?
**A.** 105%

**Q.** And the Activity [4]?
**A.** 96%

**Q.** What about the Activity [5] of the same compound?
**A.** 100%

**Q.** What about the Activity [6] of the same compound?
**A.** 103%

**Q.** And the Activity [7]?
**A.** 96%

**Q.** And the Activity [12]?
**A.** 65%

**Q.** What about the Activity [8] of the same compound?
**A.** 100%

**Q.** And the Activity [13]?
**A.** 53%

**Q.** What about the Activity [9] of the same compound?
**A.** 96%

**Q.** What about the Activity [10] of the same compound?
**A.** 102%

**Q.** What about the Activity [11] of the same compound?
**A.** 103%

**Q.** What does the source list for CC(C)NS(=O)(=O)c1ccc(NC(=S)NC(=O)c2ccc(-c3ccccc3)cc2)cc1?
**A.** Activity [3]: 110%; Activity [4]: 86%; Activity [5]: 96%; Activity [6]: 87%; Activity [7]: 98%; Activity [12]: 65%; Activity [8]: 107%; Activity [13]: 34%; Activity [9]: 95%; Activity [10]: 185%; Activity [11]: 92%

**Q.** C=CCN(CC=C)S(=O)(=O)c1ccc(NC(=S)NC(=O)c2ccc([N+](=O)[O-])cc2)cc1 was tested. Which Activity [1] did it give?
**A.** 93%

**Q.** What about the Activity [3] of the same compound?
**A.** 99%

**Q.** And the Activity [4]?
**A.** 105%

**Q.** And the Activity [5]?
**A.** 107%

**Q.** What about the Activity [6] of the same compound?
**A.** 97%

**Q.** What about the Activity [7] of the same compound?
**A.** 104%

**Q.** And the Activity [12]?
**A.** 62%

**Q.** What about the Activity [8] of the same compound?
**A.** 102%

**Q.** What about the Activity [13] of the same compound?
**A.** 53%

**Q.** What about the Activity [9] of the same compound?
**A.** 102%

**Q.** What about the Activity [10] of the same compound?
**A.** 138%

**Q.** What about the Activity [11] of the same compound?
**A.** 91%
